Experimental data as given in ChEMBL document CHEMBL3817762, “Monoacidic Inhibitors of the Kelch-like ECH-Associated Protein 1: Nuclear Factor Erythroid 2-Related Factor 2 (KEAP1:NRF2) Protein-Protein Interaction with High Cell Potency Identified by Fragment-Based Discovery” (J Med Chem, 2016).

Key:
Assay type in all cases: ADME, organism-based
[1] = Drug level in Han Wistar rat blood at 35 umol/kg, iv dosed up to 6 hrs infusions by LC-MS/MS analysis; details: whole blood, read-out: Drug uptake
Outline: (§1)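 Han Wistar rats (250-300 g, n=8/group) received the compound by IV infusion over 6 h at 10, 35 or 50 µmol/kg. Blood concentration was taken as the steady-state level over the 6 h infusion period.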

[2] = Drug level in Han Wistar rat blood at 50 umol/kg, iv dosed up to 6 hrs infusions by LC-MS/MS analysis; details: whole blood, read-out: Drug uptake; outline: as §1
[3] = Drug level in Han Wistar rat blood at 10 umol/kg, iv dosed up to 6 hrs infusions by LC-MS/MS analysis; details: whole blood, read-out: Drug uptake; outline: as §1
[4] = Systemic oral bioavailability in Han Wistar rat at 2 mg/kg after 24 hrs by LC-MS/MS analysis; details: in vivo
Outline: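 Han Wistar rats (n=3) were dosed IV and PO in a crossover design with a two-day washout. Blood was sampled over 24 h and analysed by LC/MS/MS.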

With `COc1cc([C@@H](CC(=O)O)c2ccc(C)c(CN3C[C@@H](C)Oc4ccccc4S3(=O)=O)c2)cc2nnn(C)c12` as the compound, how does the concentration at 6 h [1] read?
The concentration at 6 h was 946 nM.

And the concentration at 6 h [2]?
The concentration at 6 h was 1440 nM.

And the concentration at 6 h [3]?
Its concentration at 6 h is 407 nM.

What about the bioavailability [4] of the same compound?
Its bioavailability is 7%.
